This is an account of results in PubChem BioAssay.

A short description of test [1]: nonspecific flux increase, KCNQ1-free cells – parental CHO cells, counter-screen for KCNQ1 potentiator project (AID 493006;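 active means duplicate-averaged activation above buffer control mean plus 5 SD of those controls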). Particulars: parental CHO-K1 cells, FluxOR thallium flux, at 10 µM; stronger effect = higher value. Put shortly:
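Assay system: parental CHO-K1 cells lacking KCNQ1, loaded with FluxOR thallium dye; timing: dye 90 min RT, compound 20 min RT; signal: kinetic thallium-flux fluorescence; repeats: duplicate wells per compound, percent values averaged; benchmarks: buffer and R-L3 controls; reagent: Potassium/thallium depolarization pulse; read-out: fluorescence change ratio scaled 0% buffer, 100% R-L3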
On the technique in general: Counterscreens check selectivity or assay interference.

Test [2] deals with Potassium voltage-gated channel subfamily KQT member 1 (Homo sapiens) (UniProt P51787). Nature of the test: enhancement of KCNQ1 channel thallium flux – FluxOR thallium flux, CHO cells, duplicates, confirmation (AID 493007).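 On outcome: cells depolarized by a potassium plus thallium sulfate stimulus after compound.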 Particulars: KCNQ1 cell line, FluxOR thallium flux fluorescence, at 10 µM; stronger effect = higher value, % of reference activator effect, buffer zero. In a few lines:
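material = CHO cells stably expressing the KCNQ1 potassium channel | repeats = duplicate wells per compound | measure = percent activation between buffer and R-L3 responses | signal = FluxOR thallium-flux fluorescence, kinetic read | schedule = FluxOR dye loading 90 min, compound exposure 20 min, room temperature | control set = buffer and R-L3 controls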

Test [3] addresses Potassium voltage-gated channel subfamily KQT member 2 (Rattus norvegicus) (UniProt O88943). Nature of the test: KCNQ2 thallium flux enhancement – KCNQ2-CHO-K1 cells, selectivity assay for KCNQ1 potentiator project (AID 493009;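 active means mean duplicate potentiation above the buffer control mean plus 5 SD of buffer wells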;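 further: assay conditions were tuned for KCNQ1 rather than KCNQ2 modulators; signal is max minus min fluorescence divided by baseline after thallium stimulus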). As to conditions: FluxOR thallium flux fluorescence, at 10 µM; stronger effect = higher value, scaled: buffer 0, activator control 100.
Test [4] concerns the target Potassium voltage-gated channel subfamily KQT member 1 (Homo sapiens) (UniProt P51787). Nature of the test: KCNQ1 activators by electrophysiology – IonWorks patch clamp, KCNQ1-CHO cells, orthogonal assay for KCNQ1 potentiator project, confirmation (AID 493184;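 active means current rise at least 3 SD above the untreated control mean in each of two repeat wells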). As to conditions: automated patch clamp current, at 10 µM; stronger effect = higher value. In a few lines:
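Assay system – CHO cells carrying KCNQ1 · Medium – pH 7.4 external bath · Probe or stimulus – depolarizing pulse to +40 mV from -90 mV · Compound dosing – one dose, 10 µM final · Measured by – automated perforated-patch electrophysiology · Measure – % potentiation of steady-state current relative to pre-compound · Repeats – two replicates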
A general note: The patch-clamp technique gives a direct electrical read-out from membranes.

The target in test [5] is Potassium voltage-gated channel subfamily E member 1 (Homo sapiens) + Potassium voltage-gated channel subfamily KQT member 1 (Homo sapiens) (UniProt P15382+P51787). Kind of test: KCNQ1-E1 channel activation – thallium flux, CHO-K1 KCNQ1/E1 cells, selectivity assay for KCNQ1 potentiator project, confirmation (AID 493186;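 active means mean duplicate activation above the buffer control mean plus 5 SD of those controls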). As to conditions: FluxOR thallium flux, at 10 µM; stronger effect = higher value. In a few lines:
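Assay system: CHO-K1 cells with KCNQ1/E1 | Dosing: Single compound concentration per well | Incubation: Dye 90 min, compound 20 min, room temperature | Measured by: FluxOR Tl+ flux fluorescence, kinetic read | Controls: Buffer low control, R-L3 high control | Replicates: Duplicate wells per compound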

Structures are written as SMILES. The source made the active and inactive calls.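 How the source made its calls, unless noted: active means potentiation averaged over duplicate wells exceeding buffer-only control mean by more than 3 SD; inactive means the rest.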

Potassium voltage-gated channel subfamily KQT member 2 (Rattus norvegicus), sequence (O88943 whole entry, looked up): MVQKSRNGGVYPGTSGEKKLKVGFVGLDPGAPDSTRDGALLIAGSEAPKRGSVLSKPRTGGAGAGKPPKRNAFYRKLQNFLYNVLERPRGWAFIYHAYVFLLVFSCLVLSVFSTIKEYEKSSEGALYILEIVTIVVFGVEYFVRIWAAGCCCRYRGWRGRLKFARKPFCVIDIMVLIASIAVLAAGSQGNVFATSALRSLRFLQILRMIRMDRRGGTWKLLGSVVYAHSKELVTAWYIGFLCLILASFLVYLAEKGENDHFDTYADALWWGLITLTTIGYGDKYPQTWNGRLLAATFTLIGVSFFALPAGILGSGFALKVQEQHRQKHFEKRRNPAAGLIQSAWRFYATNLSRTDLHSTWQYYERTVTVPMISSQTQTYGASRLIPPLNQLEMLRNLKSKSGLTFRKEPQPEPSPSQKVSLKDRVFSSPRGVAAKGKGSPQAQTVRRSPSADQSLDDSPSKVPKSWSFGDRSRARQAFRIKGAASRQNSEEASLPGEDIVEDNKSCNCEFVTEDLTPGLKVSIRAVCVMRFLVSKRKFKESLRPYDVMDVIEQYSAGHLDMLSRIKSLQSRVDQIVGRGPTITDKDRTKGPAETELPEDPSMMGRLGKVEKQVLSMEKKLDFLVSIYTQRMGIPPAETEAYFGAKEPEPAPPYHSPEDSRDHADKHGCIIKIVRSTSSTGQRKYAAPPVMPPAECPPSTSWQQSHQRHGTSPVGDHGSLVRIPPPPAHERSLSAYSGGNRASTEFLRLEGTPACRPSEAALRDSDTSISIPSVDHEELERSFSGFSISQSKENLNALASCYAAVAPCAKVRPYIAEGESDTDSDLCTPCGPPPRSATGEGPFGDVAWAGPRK
Potassium voltage-gated channel subfamily E member 1 (Homo sapiens) + Potassium voltage-gated channel subfamily KQT member 1 (Homo sapiens), sequence (P51787 whole entry, looked up): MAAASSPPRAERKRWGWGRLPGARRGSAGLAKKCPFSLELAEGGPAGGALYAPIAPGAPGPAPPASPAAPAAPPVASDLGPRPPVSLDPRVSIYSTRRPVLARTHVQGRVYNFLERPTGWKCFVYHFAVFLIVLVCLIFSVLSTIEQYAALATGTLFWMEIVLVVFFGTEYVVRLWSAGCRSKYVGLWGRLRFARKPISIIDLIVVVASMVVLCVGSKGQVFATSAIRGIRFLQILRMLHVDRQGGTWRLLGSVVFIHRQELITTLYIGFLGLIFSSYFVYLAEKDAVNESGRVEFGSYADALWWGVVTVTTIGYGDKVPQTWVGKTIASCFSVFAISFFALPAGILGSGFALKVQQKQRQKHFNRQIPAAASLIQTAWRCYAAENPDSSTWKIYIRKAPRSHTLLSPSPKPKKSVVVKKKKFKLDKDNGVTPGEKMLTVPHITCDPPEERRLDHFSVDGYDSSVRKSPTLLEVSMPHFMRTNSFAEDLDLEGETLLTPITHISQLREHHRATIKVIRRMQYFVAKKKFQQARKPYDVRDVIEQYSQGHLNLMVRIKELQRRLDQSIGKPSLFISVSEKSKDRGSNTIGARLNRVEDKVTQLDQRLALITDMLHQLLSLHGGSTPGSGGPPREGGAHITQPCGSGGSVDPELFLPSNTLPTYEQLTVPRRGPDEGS
Potassium voltage-gated channel subfamily KQT member 1 (Homo sapiens), sequence (P51787 whole entry, looked up): as above

With `COc1ccc(NC(=S)NCCC(c2ccccc2)c2ccccc2)c(OC)c1`, the outcome in test [1], in test [3], in test [4] and in test [5] was inactive. Besides, in test [2], the potentiation was 72.5% (active).
As for `COc1cc(/C=N/Nc2nc(N3CCCC3)nc(N3CCCC3)n2)ccc1OCc1ccccc1F`, the result in test [1], in test [2], in test [3], in test [4] and in test [5] was inactive.
Consider `N#CC(c1ccccc1)c1ccc2c(C(F)(F)F)cc(C(F)(F)F)nc2n1` (stereo not given), for which the outcome in test [1], in test [3], in test [4] and in test [5] was inactive. Moreover, the potentiation in test [2] was 129% (active).
Regarding `O=C(NC(=S)Nc1ccccc1N1CCCC1)c1ccc(-c2cccc([N+](=O)[O-])c2)o1`, the result in test [1], in test [2], in test [3], in test [4] and in test [5] was inactive.
Regarding `COCc1cc(C)nc(NCCO)c1C#N`, the result in test [1], in test [2], in test [3], in test [4] and in test [5] was inactive.
As for `O=[N+]([O-])c1cccc(/C=N/Nc2nc(NCc3ccccc3)nc(N3CCOCC3)n2)c1O`, the result in test [1], in test [2], in test [3], in test [4] and in test [5] was inactive.
With `O=c1cc2c(nn1Cc1c(Cl)cccc1Cl)-c1ccccc1CC2`, the result in test [1], in test [3], in test [4] and in test [5] was inactive. Moreover, the potentiation in test [2] was 24% (active).
As to `Fc1ccc(/C=N/n2c(-c3cccs3)n[nH]c2=S)cc1`, the result in test [1], in test [2], in test [3], in test [4] and in test [5] was inactive.
With `CCN(C(=O)c1cc2c(=O)[nH]c3ccc(C)cc3c2s1)c1ccccc1F`, the outcome in test [1], in test [3], in test [4] and in test [5] was inactive. Besides, in test [2], the potentiation is 25% (active).
Consider `COc1nccnc1NS(=O)(=O)c1ccc(NC(=S)NC(=O)c2ccccc2F)cc1`, for which the outcome in test [1], in test [2], in test [3], in test [4] and in test [5] was inactive.
With `S=c1[nH]c(-c2ccccc2)cn1/N=C/c1ccc(Br)cc1`, the result in test [1], in test [2], in test [3], in test [4] and in test [5] was inactive.
As for `O=C1C(Nc2ccc(O)cc2)=C/C(=N/S(=O)(=O)c2cccs2)c2ccccc21`, the result in test [1], in test [3], in test [4] and in test [5] was inactive. Moreover, the potentiation in test [2] is 17.5% (active).
On to `CN(C(=O)c1ccc2c(c1)OCO2)C1CCCCC1`, for which the outcome in test [1], in test [2], in test [3], in test [4] and in test [5] was inactive.
Take `CCCn1c(N)c(C(=O)CSc2nc3ccccc3c(=O)n2Cc2ccccc2)c(=O)[nH]c1=O`: the result in test [1], in test [2], in test [3], in test [4] and in test [5] was inactive.
`O=C(N/N=C/c1ccc([N+](=O)[O-])o1)c1sc2ccccc2c1Cl`: the outcome in test [1], in test [2], in test [3], in test [4] and in test [5] was inactive.
`CCCc1cc(=O)[nH]c(SCC(=O)Nc2ccc(Br)cc2Br)n1`: the outcome in test [1], in test [2], in test [3], in test [4] and in test [5] was inactive.
With `Cc1cccc(C(=O)NC(=S)NNC(=O)COc2c(C)cccc2C)c1`, the result in test [1], in test [4] and in test [5] was inactive. Further, the potentiation in test [2] is 29.5% (active); in test [3], 176% (active).
For the molecule `O=C(O)CCn1c(-c2ccccc2)cc2ccccc21`, the result in test [1], in test [2], in test [3], in test [4] and in test [5] was inactive.
With `Cc1cc(C(=O)CCl)c(C)n1-c1cccc([N+](=O)[O-])c1`, the outcome in test [1], in test [2], in test [3], in test [4] and in test [5] was inactive.
Regarding `Cc1nnnn1/C(=C\c1ccccc1)C(=O)OCC(=O)Nc1ccc(Cl)cc1F`, the outcome in test [1], in test [2], in test [3], in test [4] and in test [5] was inactive.
For the molecule `C/C(=N\Nc1cccc2cccnc12)c1ccc[nH]1`, the result in test [1], in test [3], in test [4] and in test [5] was inactive. Also, the potentiation in test [2] is 30% (active).
With `O=C(NC1CCCC1)C(=O)N(Cc1cccnc1)C(C(=O)NC1CCCC1)c1ccco1` (stereo not given), the outcome in test [1], in test [3], in test [4] and in test [5] was inactive. Further, the potentiation in test [2] is 35% (active).
In the case of `CCC1(CC)Cc2ccccc2-c2[nH]c(=S)[nH]c(=O)c21`, the result in test [1], in test [2], in test [3], in test [4] and in test [5] was inactive.
For the molecule `COc1cc(C(=O)CCN2CCC(c3ccccc3)C2)cc(OC)c1OC` (stereo not given), the outcome in test [1], in test [2], in test [3], in test [4] and in test [5] was inactive.
On to `O=C(NCCCN1CCCC1)c1ccc2c(c1)N(Cc1ccccc1)CCS2`, for which the result in test [1], in test [2], in test [3], in test [4] and in test [5] was inactive.
For `O=C(NC1(O)C(=O)c2ccccc2C1=O)c1ccc(C(F)(F)F)cc1`, the result in test [1], in test [2], in test [4] and in test [5] was inactive. The potentiation in test [3] was 148% (active).
As for `Cc1cccc(NC(=O)c2cccc(NC(=O)Cc3cccs3)c2)c1`, the result in test [1], in test [3], in test [4] and in test [5] was inactive. Besides, the potentiation in test [2] is 17.5% (active).
As to `Cn1cccc1C(=O)NNC(=O)COc1ccccc1F`, the outcome in test [1], in test [2], in test [3], in test [4] and in test [5] was inactive.
As for `S=C(NCCc1ccccc1)N1CCn2cccc2C1c1cccnc1` (stereo not given), the outcome in test [1], in test [3], in test [4] and in test [5] was inactive. For the same molecule, the potentiation in test [2] was 18.5% (active).
Regarding `Cc1ccc(C2C(C#N)=C(N)OC3=C2C(=O)CC(C)(C)C3)s1` (stereo not given), the result in test [1], in test [2], in test [3], in test [4] and in test [5] was inactive.
